From ChEMBL document CHEMBL1137716, “Novel modifications in the series of O-(2-phthalimidoethyl)-N-substituted thiocarbamates and their ring-opened congeners as non-nucleoside HIV-1 reverse transcriptase inhibitors” (Eur J Med Chem, 2009)
Calls of active or inactive are those of the source. The rule behind the calls is not given here.

What was measured:
[1] = tested on: Human immunodeficiency virus 1; test: Antiviral activity against HIV1 3B Y181C resistant mutant in human MT4 cells assessed as protection against viral induced cytopathogenicity by MTT assay; assay type: functional, organism-based; settings: Human immunodeficiency virus 1, 3B
Summary of the method: (§1)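 MT-4 cells infected with HIV-1 carrying the NNRTI-resistance mutation were assayed for protection from virus-induced cytopathogenicity, read out as cell viability by MTT. EC50 is the compound concentration giving 50% protection. Values are means of three separate experiments, with variation among triplicate samples under 10%. Efavirenz served as the reference.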

[2] = Selectivity index, ratio of CC50 for human MT4 cells to EC50 for HIV1 3B; assay type: toxicity, cell-based; settings: read-out: Ratio CC50/EC50
Summary of the method: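 Ratio of CC50 in mock-infected MT-4 cells to EC50 for protection from HIV-1 cytopathogenicity, both read by MTT method.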

[3] = Cytotoxicity against mock-infected human MT4 cells by MTT assay; assay type: cell-based
Summary of the method: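 Mock-infected MT-4 cells, tested in parallel with the antiviral assay; viability read by MTT method; CC50 is the concentration lowering viability by 50%; mean of three separate experiments, triplicate variation under 10%.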

[4] = tested on: Human immunodeficiency virus 1; test: Antiviral activity against wild type HIV1 3B in human MT4 cells assessed as protection against viral induced cytopathogenicity by MTT assay; assay type: functional, organism-based; settings: Human immunodeficiency virus 1, 3B
Summary of the method: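 MT-4 cells infected with HIV-1; 50% protection from virus-induced cytopathogenicity read by MTT method; EC50 in micromolar; mean of three separate experiments, triplicate samples varying under 10%.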

[5] = tested on: Human immunodeficiency virus 1; test: Antiviral activity against HIV1 3B Y181C/K103N double mutant in human MT4 cells assessed as protection against viral induced cytopathogenicity by MTT assay; assay type: functional, organism-based; summary of the method: as §1
[6] = tested on: Human immunodeficiency virus 1; test: Antiviral activity against HIV1 3B K103R resistant mutant in human MT4 cells assessed as protection against viral induced cytopathogenicity by MTT assay; settings: Human immunodeficiency virus 1, 3B

SMILES | EC50 [1] | selectivity ratio [2] | CC50 [3] | EC50 [4] | Activity [5] | EC50 [6]
Cc1ccc2c(c1)C(=O)N(CCOC(=S)Nc1ccc(F)cc1)C2=O | 68 µM | 3330 | 100 µM | 0.03 µM | inactive | –
Cc1ccc(NC(=S)OCC(C)N2C(=O)c3ccc(C)cc3C2=O)cc1 (racemic) | 12 µM | 410 | 41 µM | 0.1 µM | inactive | –
O=C1c2ccccc2C(=O)N1CCOC(=S)Nc1ccc(Cl)c([N+](=O)[O-])c1 | 2.8 µM | > 2000 | > 100 µM | 0.05 µM | inactive | –
Cc1ccc2c(c1)C(=O)N(CCOC(=S)Nc1ccc(Cl)c(C(F)(F)F)c1)C2=O | – | 17.9 | 43 µM | 2.4 µM | inactive | –
Cc1ccc2c(c1)C(=O)N(CCOC(=S)Nc1ccc(Cl)c([N+](=O)[O-])c1)C2=O | 30 µM | > 2000 | > 100 µM | 0.05 µM | inactive | –
C[C@H](COC(=S)Nc1ccc(Cl)cc1)N1C(=O)c2ccccc2C1=O | 1.3 µM | 4800 | 48 µM | 0.01 µM | inactive | 4.8 µM
S=C(NCCc1ccccn1)Nc1ccc(Br)cn1 [TROVIRDINE] | 15 µM | 3000 | – | 0.02 µM | – | –
Cc1cc(Br)cc(C)c1NC(=S)OCCN1C(=O)c2ccccc2C1=O | – | > 11.1 | > 100 µM | 9 µM | inactive | –
C[C@@H](COC(=S)Nc1ccc(Cl)cc1)NC(=O)c1ccccc1C(=O)O | – | > 43.5 | > 100 µM | 2.3 µM | inactive | –
COc1ccc(NC(=S)OCCN2C(=O)c3ccc(C)cc3C2=O)cc1 | 44 µM | > 3330 | > 100 µM | 0.03 µM | inactive | –
O=C1c2ccccc2C(=O)N1CCOC(=S)Nc1cc(F)cc(F)c1 | – | > 11.1 | > 100 µM | 9 µM | inactive | –
O=C1c2ccccc2C(=O)N1CCOC(=S)Nc1ccc(Cl)c(Cl)c1Cl | – | > 9.1 | > 100 µM | 11 µM | inactive | –
CCc1ccc(NC(=S)OCCN2C(=O)c3ccc(C)cc3C2=O)cc1 | 16 µM | 2150 | 43 µM | 0.02 µM | inactive | –
O=C1c2ccccc2C(=O)N1CCOC(=S)NCCc1ccccc1 | – | > 10.9 | > 100 µM | 9.2 µM | inactive | –
O=C(O)c1ccccc1C(=O)NCCOC(=S)Nc1c(F)cc(F)cc1F | – | > 13.9 | > 100 µM | 7.2 µM | inactive | –
Cc1ccc2c(c1)C(=O)N(CCOC(=S)Nc1ccc(Br)cc1)C2=O | – | 7380 | 59 µM | 0.008 µM | inactive | –
CC(C)(C)CC(C)(C)NC(=S)OCCN1C(=O)c2ccccc2C1=O | – | > 1.7 | > 100 µM | 60 µM | inactive | –
Cc1ccc2c(c1)C(=O)N(CCOC(=S)Nc1ccc(C#N)cc1)C2=O | 4.5 µM | 5700 | 57 µM | 0.01 µM | inactive | –

SMILES | EC50 [1] | selectivity ratio [2] | CC50 [3] | EC50 [4] | Activity [5] | EC50 [6]
O=C(O)c1ccccc1C(=O)NCCOC(=S)Nc1c(F)c(F)cc(F)c1F | – | > 1.4 | > 100 µM | 71 µM | inactive | –
O=C1c2ccccc2C(=O)N1CCOC(=S)Nc1c(F)c(F)cc(F)c1F | – | > 10 | > 100 µM | 10 µM | inactive | –
Cc1ccc2c(c1)C(=O)N(CCOC(=S)NC1CCCCC1)C2=O | – | > 333 | > 100 µM | 0.3 µM | inactive | –
COc1ccc(CCNC(=S)OCCN2C(=O)c3ccccc3C2=O)cc1OC | – | > 12.5 | > 100 µM | 8 µM | inactive | –
Cc1ccc(NC(=S)OCCN2C(=O)c3ccccc3C2=O)cc1Cl | – | > 125 | > 100 µM | 0.8 µM | inactive | –
COc1ccc(NC(=S)OCCN2C(=O)c3ccccc3C2=O)cc1OC | – | > 28.6 | > 100 µM | 3.5 µM | inactive | –
Cc1ccc(NC(=S)OC[C@@H](C)N2C(=O)c3ccccc3C2=O)cc1 | 9 µM | 1090 | 76 µM | 0.07 µM | inactive | –
O=C1c2ccccc2C(=O)N1CCOC(=S)Nc1c(F)cc(F)cc1F | – | > 50 | > 100 µM | 2 µM | inactive | –
Cc1ccc2c(c1)C(=O)N(CCOC(=S)Nc1ccc(C)c(Cl)c1)C2=O | – | 165 | 66 µM | 0.4 µM | inactive | –
O=C1c2ccccc2C(=O)N1CCOC(=S)Nc1ccc(F)cc1F | – | > 200 | > 100 µM | 0.5 µM | inactive | –
Cc1ccc2c(c1)C(=O)N(CCOC(=S)Nc1ccc(I)cc1)C2=O | 9 µM | 8900 | 89 µM | 0.01 µM | inactive | –
Cc1ccc(NC(=S)OCCN2C(=O)c3ccc(C)cc3C2=O)cc1 | – | 3450 | 69 µM | 0.02 µM | inactive | –
Cc1ccc2c(c1)C(=O)N(C(C)COC(=S)Nc1ccc(Cl)cc1)C2=O (racemic) | 4 µM | 567 | 34 µM | 0.06 µM | inactive | –
Cc1ccc(NC(=S)OC[C@H](C)NC(=O)c2ccccc2C(=O)O)cc1 | – | > 7.2 | > 100 µM | 13.8 µM | inactive | –
O=C1c2ccccc2C(=O)N1CCOC(=S)NCC1CCCCC1 | – | > 91 | > 100 µM | 1.1 µM | inactive | –
O=C1Nc2ccc(Cl)cc2[C@@](C#CC2CC2)(C(F)(F)F)O1 [EFAVIRENZ] | 0.02 µM | – | – | – | – | –
C[C@H](COC(=S)Nc1ccc(Cl)cc1)NC(=O)c1ccccc1C(=O)O | 18 µM | > 333 | > 100 µM | 0.3 µM | inactive | –
O=C(O)c1ccccc1C(=O)NCCOC(=S)Nc1c(F)cccc1F | – | > 2.2 | > 100 µM | 45 µM | inactive | –
